# Source: ChEMBL document CHEMBL1127375, “Nucleic acid related compounds. 84. Synthesis of 6'-(E and Z)-halohomovinyl derivatives of adenosine, inactivation of S-adenosyl-L-homocysteine hydrolase, and correlation of anticancer and antiviral potencies with enzyme inhibition” (J Med Chem, 1994)
# Experiments:
# [1] = system: Vero; assay: Tested for the antiviral activity against forest virus in simian Vero cells; type: functional; details: Chlorocebus sabaeus
# Summary of the method: (§1)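 Confluent E6SM, HeLa or Vero cultures were inoculated with 100 CCID50 of virus and allowed 1 h adsorption. Residual virus was removed, then cells were incubated with compound at 400, 200, 100 … μg/mL. Virus-induced cytopathicity was scored once complete in untreated infected controls. MIC is the minimum inhibitory concentration.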
# [2] = system: Vero; assay: Tested for the minimum cytotoxic concentration against Vero cells; type: functional; details: Chlorocebus sabaeus
# Summary of the method: (§2)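 Uninfected E6SM, HeLa or Vero cultures were incubated with serial compound concentrations (400, 200, 100 … μg/mL). Cytotoxicity was judged as microscopically detectable alteration of normal cell morphology. The value is the minimum concentration causing this alteration.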
# [3] = system: Vero; assay: Tested for the antiviral activity against Sindbis virus in simian Vero cells; type: functional; details: Chlorocebus sabaeus; summary of the method: as §1
# [4] = system: MOLT-4; assay: Tested for in vitro cytostatic activity against Human lymphoblast Molt-4 (Clone8); type: functional, cell-based
# Summary of the method: (§3)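 Cells seeded at 5 × 10^5/mL (murine L1210 leukemia, FM3A mammary carcinoma) or 7.5 × 10^5/mL (human Molt-4 clone 8, CEM) and exposed to varying compound concentrations. Incubation at 37 °C in humidified CO2 was 2 days for L1210/FM3A and 3 days for Molt-4/CEM. Viable cells were Coulter-counted; IC50 is the concentration reducing viable cell number by 50%. Means of at least two to three determinations.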
# [5] = system: HeLa; assay: Tested for the antiviral activity against Vesicular stomatitis virus in human HeLa cells; type: functional; summary of the method: as §1
# [6] = system: E6SM; assay: Tested for the antiviral activity against HSV-2 in Human E6SM cells; type: functional; summary of the method: as §1
# [7] = system: FM3A; assay: Tested for in vitro cytostatic activity against murine mammary carcinoma (FM3A); type: functional, cell-based; details: Mus musculus; summary of the method: as §3
# [8] = system: Vero; assay: Tested for the antiviral activity against Parainfluenza-3 virus in simian Vero cells; type: functional; details: Chlorocebus sabaeus; summary of the method: as §1
# [9] = system: CCRF-CEM; assay: Tested for in vitro cytostatic activity against CEM cells; type: functional, cell-based; details: Homo sapiens; summary of the method: as §3
# [10] = Tested ratio of kinact to that of Ki
# Summary of the method: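 Purified recombinant human placental AdoHcy hydrolase (10 nM) preincubated with various inhibitor concentrations for various times at 37 °C, pH 7.2, in 50 mM potassium phosphate with 1 mM EDTA. Residual activity was measured in the synthetic direction by adding Ado and homocysteine for 5 min. The reaction was stopped with perchloric acid and AdoHcy quantified by C-18 HPLC at 258 nm. Ki and kinact were derived from 1/Kapp = 1/kinact + Ki/kinact[I].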
# [11] = system: E6SM; assay: Tested for the antiviral activity against Vaccinia virus in human E6SM cells; type: functional; summary of the method: as §1
# [12] = system: E6SM; assay: Tested for the antiviral activity against HSV-1 (KOS) in human E6SM cells; type: functional; summary of the method: as §1
# [13] = system: E6SM; assay: Tested for the antiviral activity against Vesicular stomatitis virus in human E6SM cells; type: functional; summary of the method: as §1
# [14] = system: HeLa; assay: Tested for the antiviral activity against Coxsackie B4 virus in human HeLa cells; type: functional; summary of the method: as §1
# [15] = system: L1210; assay: Tested for in vitro cytostatic activity against murine leukemia L1210; type: functional, cell-based; details: Mus musculus; summary of the method: as §3
# [16] = biological target: T1, Adenosylhomocysteinase (Homo sapiens, UniProt P23526); assay: Tested for kinetic constant for the inhibition of recombinant human placental S-Adenosyl-L-homocysteine Hydrolase
# Target sequence in this assay (P23526 whole entry): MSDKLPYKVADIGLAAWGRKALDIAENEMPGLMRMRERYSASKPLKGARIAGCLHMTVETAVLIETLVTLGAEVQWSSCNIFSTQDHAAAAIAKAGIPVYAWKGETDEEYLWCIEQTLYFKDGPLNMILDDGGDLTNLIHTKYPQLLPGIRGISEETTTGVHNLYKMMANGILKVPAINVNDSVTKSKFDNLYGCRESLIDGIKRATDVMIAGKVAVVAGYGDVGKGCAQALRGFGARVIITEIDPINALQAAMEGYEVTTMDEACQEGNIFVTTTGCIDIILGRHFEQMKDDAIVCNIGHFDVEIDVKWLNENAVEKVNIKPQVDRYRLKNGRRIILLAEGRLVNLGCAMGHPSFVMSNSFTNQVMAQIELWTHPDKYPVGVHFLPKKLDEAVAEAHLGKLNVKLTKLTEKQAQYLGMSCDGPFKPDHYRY
# [17] = system: HeLa; assay: Tested for the minimum cytotoxic concentration against HeLa cells; type: functional; details: Homo sapiens; summary of the method: as §2
# [18] = system: Vero; assay: Tested for the antiviral activity against reovirus-1 in simian Vero cells; type: functional; details: Chlorocebus sabaeus; summary of the method: as §1
# [19] = system: E6SM; assay: Tested for the minimum cytotoxic concentration against E6SM cells; type: functional; details: Homo sapiens; summary of the method: as §2
# [20] = biological target: T1, Adenosylhomocysteinase
# Target sequence in this assay (P23526 2-432 limits assumed): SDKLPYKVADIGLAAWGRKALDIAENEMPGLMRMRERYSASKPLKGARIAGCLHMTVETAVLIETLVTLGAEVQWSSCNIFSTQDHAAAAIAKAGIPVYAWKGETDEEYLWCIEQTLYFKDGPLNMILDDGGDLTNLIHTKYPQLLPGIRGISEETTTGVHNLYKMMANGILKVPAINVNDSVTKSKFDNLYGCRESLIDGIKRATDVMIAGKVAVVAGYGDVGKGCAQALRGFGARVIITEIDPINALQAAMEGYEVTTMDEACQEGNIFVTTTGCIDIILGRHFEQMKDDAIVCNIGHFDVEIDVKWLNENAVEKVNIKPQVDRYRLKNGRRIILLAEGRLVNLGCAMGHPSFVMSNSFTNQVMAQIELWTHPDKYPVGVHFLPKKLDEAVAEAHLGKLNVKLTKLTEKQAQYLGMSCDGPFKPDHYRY
# [21] = system: MOLT-4; assay: Tested for in vitro cytostatic activity against human lymphoblast Molt-4 (Clone8); type: functional, cell-based; summary of the method: as §3
# [22] = system: HeLa; assay: Tested for the antiviral activity against polio-1 virus in human HeLa cells; type: functional; summary of the method: as §1
# [23] = system: E6SM; assay: Tested for the antiviral activity against HSV-2 in human E6SM cells; type: functional; summary of the method: as §1
# [24] = system: E6SM; assay: Tested for the minimum cytotoxic concentration on E6SM cells; type: functional; details: Homo sapiens; summary of the method: as §2
# [25] = system: HeLa; assay: Tested for the minimum cytotoxic concentration on HeLa cells; type: functional; details: Homo sapiens; summary of the method: as §2
# [26] = system: Vero; assay: Tested for the antiviral activity against Parainfluenza-3 virus in Simian Vero cells; type: functional; details: Chlorocebus sabaeus; summary of the method: as §1
# [27] = system: Vero; assay: Tested for the minimum cytotoxic concentration on Vero cells; type: functional; details: Chlorocebus sabaeus; summary of the method: as §2
# [28] = system: HeLa; assay: Tested for the antiviral activity against Coxsackie B4 virus in Human HeLa cells; type: functional; summary of the method: as §1
smiles,measurement,setting,value
Nc1ncnc2c1ncn2[C@@H]1O[C@H](/C=C/Br)[C@@H](O)[C@H]1O,MIC,[1],> 100 µg/mL
same,MCC,[2],≥ 200 µg/mL
same,MIC,[3],> 100 µg/mL
same,IC50,[4],56 µM
same,MIC,[5],7 µg/mL
same,MIC,[6],> 100 µg/mL
same,IC50,[7],60 µM
same,MIC,[8],> 200 µg/mL
same,IC50,[9],56 µM
same,Ratio,[10],0.21
same,MIC,[11],20 µg/mL
same,MIC,[12],150 µg/mL
same,MIC,[13],7 µg/mL
same,MIC,[14],> 100 µg/mL
same,IC50,[15],42 µM
same,Ki,[16],0.134 µM
same,MCC,[17],≥ 200 µg/mL
same,MIC,[18],> 100 µg/mL
same,MCC,[19],≥ 200 µg/mL
same,K inact,[20],0.028 min⁻¹
Nc1ncnc2c1ncn2[C@@H]1O[C@H](/C=C\Br)[C@@H](O)[C@H]1O,MIC,[1],150 µg/mL
same,MCC,[2],≥ 200 µg/mL
same,MIC,[3],20 µg/mL
same,MIC,[5],150 µg/mL
same,IC50,[21],93 µM
same,IC50,[7],134 µM
same,MIC,[8],150 µg/mL
same,IC50,[9],65 µM
same,MIC,[11],150 µg/mL
same,MIC,[12],70 µg/mL
same,MIC,[13],150 µg/mL
same,MIC,[14],> 200 µg/mL
same,MIC,[22],> 200 µg/mL
same,IC50,[15],104 µM
same,MIC,[23],> 200 µg/mL
same,MCC,[17],> 200 µg/mL
same,MIC,[18],> 100 µg/mL
same,MCC,[19],> 200 µg/mL
Cc1ccc(S(=O)(=O)/C=C/[C@H]2OC(n3cnc4c(N)ncnc43)[C@H](O)[C@@H]2O)cc1 (some centres undefined),MIC,[1],> 400 µg/mL
same,MCC,[24],200 µg/mL
same,MIC,[3],> 400 µg/mL
same,MIC,[5],> 400 µg/mL
same,IC50,[21],32 µM
same,MIC,[6],20 µg/mL
same,IC50,[7],208 µM
same,MCC,[25],> 400 µg/mL
same,IC50,[9],20 µM
same,MIC,[11],20 µg/mL
same,MIC,[12],20 µg/mL
same,MIC,[13],> 100 µg/mL
same,MIC,[14],> 400 µg/mL
same,MIC,[22],> 400 µg/mL
same,IC50,[15],54 µM
same,MIC,[26],> 400 µg/mL
same,MIC,[18],> 400 µg/mL
same,MCC,[27],> 400 µg/mL
Nc1ncnc2c1ncn2[C@@H]1O[C@H](/C=C\Cl)[C@@H](O)[C@H]1O,MIC,[1],70 µg/mL
same,MCC,[2],≥ 100 µg/mL
same,MIC,[3],20 µg/mL
same,MIC,[5],70 µg/mL
same,IC50,[21],117 µM
same,IC50,[7],164 µM
same,MIC,[8],> 100 µg/mL
same,IC50,[9],86 µM
same,MIC,[11],20 µg/mL
same,MIC,[12],70 µg/mL
same,MIC,[13],20 µg/mL
same,MIC,[14],> 100 µg/mL
same,IC50,[15],143 µM
same,MIC,[23],> 100 µg/mL
same,MCC,[17],≥ 200 µg/mL
same,MIC,[18],70 µg/mL
same,MCC,[19],≥ 200 µg/mL
Nc1ncnc2c1ncn2[C@@H]1O[C@H](/C=C/Cl)[C@@H](O)[C@H]1O,MIC,[1],> 100 µg/mL
same,MCC,[2],≥ 200 µg/mL
same,MIC,[3],> 100 µg/mL
same,MIC,[5],> 200 µg/mL
same,IC50,[21],80 µM
same,IC50,[7],160 µM
same,MIC,[8],> 200 µg/mL
same,IC50,[9],99 µM
same,Ratio,[10],0.13
same,MIC,[11],70 µg/mL
same,MIC,[12],> 200 µg/mL
same,MIC,[13],70 µg/mL
same,MIC,[14],> 200 µg/mL
same,MIC,[22],> 200 µg/mL
same,IC50,[15],139 µM
same,Ki,[16],0.11 µM
same,MIC,[23],> 200 µg/mL
same,MCC,[17],≥ 200 µg/mL
same,MIC,[18],> 100 µg/mL
same,MCC,[19],400 µg/mL
same,K inact,[20],0.014 min⁻¹
Nc1ncnc2c1ncn2[C@@H]1O[C@H](/C=C\I)[C@@H](O)[C@H]1O,MIC,[1],> 200 µg/mL
same,MCC,[2],> 200 µg/mL
same,MIC,[3],> 200 µg/mL
same,MIC,[5],7 µg/mL
same,IC50,[21],21 µM
same,IC50,[7],43 µM
same,MIC,[8],> 200 µg/mL
same,IC50,[9],32 µM
same,MIC,[11],20 µg/mL
same,MIC,[12],> 200 µg/mL
same,MIC,[13],7 µg/mL
same,MIC,[14],> 200 µg/mL
same,IC50,[15],43 µM
same,MIC,[23],> 200 µg/mL
same,MCC,[17],> 200 µg/mL
same,MIC,[18],100 µg/mL
same,MCC,[19],> 200 µg/mL
C=C(Br)[C@H]1OC(n2cnc3c(N)ncnc32)[C@H](O)[C@@H]1O (some centres undefined),IC50,[7],47 µM
same,IC50,[9],13 µM
same,IC50,[15],25 µM
Nc1ncnc2c1ncn2C1O[C@H](/C=C/I)[C@@H](O)[C@H]1O (some centres undefined),MIC,[1],> 200 µg/mL
same,MCC,[2],≥ 200 µg/mL
same,MIC,[3],> 200 µg/mL
same,MIC,[5],7 µg/mL
same,IC50,[21],18 µM
same,IC50,[7],15 µM
same,MIC,[8],> 200 µg/mL
same,IC50,[9],26 µM
same,Ratio,[10],0.6
same,MIC,[11],7 µg/mL
same,MIC,[12],> 100 µg/mL
same,MIC,[13],2 µg/mL
same,MIC,[14],> 100 µg/mL
same,IC50,[15],15 µM
same,Ki,[16],0.096 µM
same,MIC,[23],> 100 µg/mL
same,MCC,[17],200 µg/mL
same,MIC,[18],> 200 µg/mL
same,MCC,[19],≥ 200 µg/mL
same,K inact,[20],0.058 min⁻¹
Nc1ncnc2c1ncn2C1O[C@H](/C=C/F)[C@@H](O)[C@H]1O (some centres undefined),MCC,[2],> 200 µg/mL
same,MIC,[3],200 µg/mL
same,MIC,[5],> 100 µg/mL
same,IC50,[21],266 µM
same,MIC,[28],> 100 µg/mL
same,IC50,[7],287 µM
same,MIC,[8],150 µg/mL
same,IC50,[9],147 µM
same,Ratio,[10],0.008
same,MIC,[11],70 µg/mL
same,MIC,[12],> 200 µg/mL
same,MIC,[13],100 µg/mL
same,MIC,[22],150 µg/mL
same,IC50,[15],301 µM
same,Ki,[16],1.3 µM
same,MIC,[23],150 µg/mL
same,MCC,[17],> 200 µg/mL
same,MIC,[18],70 µg/mL
same,MCC,[19],> 200 µg/mL
same,K inact,[20],0.01 min⁻¹
